Screens (PubChem BioAssay)
A3G deaminase – APOBEC3G (human) deaminase inhibition; Q9HC16; recombinant A3G, ssDNA deamination FAM/TAMRA fluorescence; inhibition, % at 20 µM; actives 0.28% (n = 330,000); AID 493012;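 active means inhibition of at least 40% at 20 µM, with no more than 30% in the related APOBEC3A deaminase screen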;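 further: plate controls were DMSO wells with A3G for no effect and wells lacking A3G enzyme for full effect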
PolyA inh – inhibitors of polyadenylation in S. cerevisiae | activity score, % at 12 µM | S. cerevisiae SKY197-pL101 polyadenylation reporter, beta-gal luminescence; efflux-impaired pdr1/pdr3 knockout yeast; score 100 = 6 SD above DMSO | actives 0.02% (n = 300,000);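 active means lowest replicate activity score at least 50, where 100 means six control SD above control mean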;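 further: yeast exposed to compound for 9 h at 30 °C; higher score means more reporter readthrough which indicates perturbed polyadenylation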
AHR act – activators of human aryl hydrocarbon receptor | P35869 | AHR-responsive luciferase reporter cells, luminescence | activation, % at 5 µM | actives 2.5% (n = 320,000) | AID 2796; in the data active means activation above about 47%;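 further: 0% = vehicle wells and 100% = reference agonist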
UCH37 inh – human UCH37 deubiquitinating enzyme inhibition. Q9Y5K5. purified proteasome/UCH37, Ub-AMC cleavage fluorescence. inhibition, % (concentration not given with the values). actives 0.33% (n = 330,000). AID 588478;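 active means mean inhibition over replicate wells above about 20%, limit read from the data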;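 further: 0% = compound-free wells with enzyme and 100% = wells lacking proteasome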
Target sequence (Q9Y5K5 whole entry, looked up): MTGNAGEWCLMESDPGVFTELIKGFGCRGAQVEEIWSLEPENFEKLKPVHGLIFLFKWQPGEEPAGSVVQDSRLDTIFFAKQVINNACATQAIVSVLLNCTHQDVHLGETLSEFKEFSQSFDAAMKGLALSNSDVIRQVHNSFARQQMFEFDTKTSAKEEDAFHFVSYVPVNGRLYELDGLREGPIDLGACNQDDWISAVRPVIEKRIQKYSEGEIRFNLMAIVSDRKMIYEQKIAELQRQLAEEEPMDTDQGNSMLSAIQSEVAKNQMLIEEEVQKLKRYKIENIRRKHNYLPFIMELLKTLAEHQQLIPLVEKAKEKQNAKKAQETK
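Material: human UCH37 enzyme supplied as purified proteasome complex / Amount: 0.15 nM proteasome as dispensed / Buffer or medium: pH 7.4 Tris-HCl (50 mM) with ovalbumin, ATP-MgCl2, DTT / Times: preincubation 30 min, reaction 25 min, room temperature / Technique: AMC fluorescence from Ub-AMC cleavage, excitation 355 nm, emission 460 nm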
A3A deaminase – human APOBEC3A DNA deaminase inhibition | recombinant A3A, FAM/TAMRA ssDNA deamination fluorescence | AID 493011 | actives 0.41% (n = 330,000) | inhibition, % at 20 µM;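 active means at least 40% inhibition at 20 µM here, with at most 30% in a related deaminase screen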;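 further: plate controls were A3A with DMSO for no effect and wells lacking A3A enzyme for full effect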
Target sequence (P31941 whole entry, looked up): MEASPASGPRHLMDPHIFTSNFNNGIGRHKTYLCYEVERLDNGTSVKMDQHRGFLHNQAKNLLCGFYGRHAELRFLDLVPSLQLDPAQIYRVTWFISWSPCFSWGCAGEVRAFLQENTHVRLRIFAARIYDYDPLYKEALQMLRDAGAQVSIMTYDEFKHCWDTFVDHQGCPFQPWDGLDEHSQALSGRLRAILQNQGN
Arrestin-AP2 inh – blocks beta-arrestin peptide binding to AP2 adaptin; FITC-arrestin peptide / GST-AP2 beads, flow cytometry; AP2 beta2 appendage carries R879A mutation; inhibition, % at 10 µM; actives 0.31% (n = 340,000); AID 504490;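 active means inhibition above a set limit, near 3 SD of compounds lacking own fluorescence, cut at about 54% in these data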;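 further: plate controls were DMSO wells for no effect and 5 µM unlabelled arrestin peptide for full effect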
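Test system: GST-tagged AP2 beta2-adaptin appendage (R879A) on 4 µm glutathione beads; also added: fluorescein-tagged arrestin peptide at 50 nM final; timing: 12 min plus 1 h, RT; signal: flow cytometry, FL1 (488/535 nm); read-out: percent drop in bead-associated FITC signal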
* marks the source's active call; other numbers are inactive results; i = inactive; / = not tested or not shown. Most compounds without a hit are left out; they make up all but 3.4% or so of the library.

SMILES	A3G deaminase	PolyA inh	AHR act	UCH37 inh	A3A deaminase	Arrestin-AP2 inh
COc1ccc(Cl)cc1Nc1nc(-c2sc(NC(=O)CC(C)C)nc2C)cs1	-4.2	2.1	37.6	-2.1	-2.6	1.8
COc1ccc(C)cc1Nc1nc(N)c2cc(OC)c(OC)cc2n1	-3.1	1.7	62.0*	-16.7	-0.1	-11.3
O=C(CC12CC3CC(CC(C3)C1)C2)NN=Cc1ccc[nH]1	/	/	/	3.7	/	/
O=C(CSc1nc2ccccc2s1)NCCOc1ccc(Cl)cc1	-2.7	-22.5	48.1*	0.3	-1.8	-7.2
COc1cccc(C=NNC(=O)C(C)n2nc(C)c([N+](=O)[O-])c2C)c1O (configuration not stated)	/	/	/	1.5	/	/
Cn1c(=N)n(CC(=O)c2ccc(F)cc2)c2ccccc21	-0.3	12.0	64.8*	4.8	-1.4	9.5
C=CCn1cc(/C=C/c2cc[n+](C)cc2)c2ccccc21	-15.7	-3.5	15.0	22.1*	38.1	-11.6
COc1ccc(Nc2nc(N)nc(COc3ccc(OC)cc3)n2)cc1	-6.8	-3.0	60.2*	2.1	-5.5	5.4
COc1ccc2[nH]c(C(=O)NN=Cc3ccc(O)cc3O)cc2c1	/	/	/	-57.1	/	/
Cc1ccc(C)c(NC(=O)c2ccc3ccccc3n2)c1	-3.8	-22.1	41.2	3.4	-3.0	-6.1
Cc1ccc(S(=O)(=O)N2CCN(CC(=O)NN=Cc3ccc(C)o3)CC2)cc1	/	/	/	4.7	/	/
CC(=O)Nc1ccc2nc(NC(=O)c3cccs3)sc2c1	-7.3	-1.0	58.2*	-27.3	-2.2	3.2
CC(=NNC(=O)CNC(=O)c1cccnc1)c1cccc(O)c1	/	/	/	0.0	/	/
CCOc1ccccc1C=NNC(=O)c1cccc(Cl)c1	/	/	/	6.4	/	/
Cc1nc2ccc(N=NC3=C(O)CC(C)(C)CC3=O)cc2s1	-5.2	-13.6	18.3	16.8	-3.5	10.3
C[C@@H](OC(=O)N(C)Cc1ccccc1)[C@H]1O[C@]2(C)CCCC[C@H]1O2	-8.8	/	1.5	30.0*	-3.8	-1.4
O=C(COC(=O)/C=C/c1cccs1)NC(c1ccccc1)c1ccccc1	-1.6	150.0*	0.0	-1.0	-1.9	-8.4
Cc1ccc(C=NNC(=O)c2c[nH]c3ccccc23)s1	/	/	/	2.6	/	/
Cc1ccccc1/C=N/Nc1ccnc2cc(Cl)ccc12	/	-17.9	1.6	/	/	19.8
COc1ccc2c(c1)CCCC2=NOC(=O)c1ccccc1OC	/	/	/	0.6	/	/
Cc1c(CN(C)Cc2cn(C)nc2-c2ccccc2F)[nH]c2ccccc12	5.7	6.3	48.0*	1.1	-0.7	16.0
COc1cccc(/C=N/n2c(SC)nnc2-c2ccccc2)c1OC	-2.7	1.0	61.4*	/	-3.4	2.6
COc1cc(C=NNc2cc(=O)n(C)c(=O)n2C)ccc1O	/	/	/	11.0	/	/
CC1CC(C)CN(C(=O)c2cc3ccccc3o2)C1 (configuration not stated)	-0.5	1.7	58.0*	0.7	0.0	5.8
CC(=NNC(=O)NC1CCCCC1)c1ccc(OC(F)F)cc1OC(F)F	/	/	/	0.2	/	/
SMILES	A3G deaminase	PolyA inh	AHR act	UCH37 inh	A3A deaminase	Arrestin-AP2 inh
CCCCC(=O)Nc1ccc(Br)cn1	-6.5	0.9	1.0	2.2	-5.4	8.3
CC(=NNC(=O)c1sccc1-n1cccc1)c1cccs1	/	/	/	-12.4	/	/
CCC(=O)Nc1nc2ccc3sc(C)nc3c2s1	-7.8	-20.4	68.7*	6.3	-0.5	1.4
Cc1ccc[n+](CC(=O)/C=C2\N(C)c3ccccc3C2(C)C)c1	-7.5	10.9	0.5	20.4*	-3.6	4.7
COc1ccc(/C=C/c2ccc3cccc(O)c3n2)c(OC)c1OC	-5.3	-22.1	-1.3	-1.2	-3.4	-0.2
COc1ccc(/C=C/C(=O)c2cc(Cl)cc(Cl)c2O)c(OC)c1	-7.7	-16.6	7.1	1.8	-5.9	24.9
COc1ccc(C)c2sc(NC(=O)C3CC3)nc12	-0.4	2.4	73.7*	1.2	0.1	26.2
Cc1ccsc1CNc1ncnc2ccc(-c3c(C)noc3C)cc12	-5.7	/	55.9*	1.0	-3.5	38.0
ONC(=Nc1ccccc1Cl)c1ccccc1Cl	-3.5	-31.8	6.0	/	-1.7	8.9
COc1cc(C(=O)Nc2nnc(C)s2)cc(OC)c1OC	-4.2	-16.1	69.3*	3.9	-2.8	18.5
N#CC1=C(N2CCOCC2)/C(=C\c2ccccc2)CC1	-6.6	-11.1	49.2*	-17.4	-6.7	2.1
